One assay has as its system MDA-MB-231. As to the kind of experiment: Antiproliferative activity against human MDA-MB-231 cells after 72 hrs by SRB assay. Type of assay: functional, cell-based. The method in brief: (§1)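 Cells grown in RPMI-1640 with 2 mM L-glutamine, 25 mM HEPES, 10% FBS, penicillin/streptomycin and amphotericin B. KB-VIN maintained with 100 nM vincristine. Freshly trypsinized cells seeded at 4000–7500 per well, depending on doubling time, together with compounds for 72 h. Fixed in 10% TCA, stained with 0.04% SRB, dye solubilized in 10 mM Tris base, absorbance read at 515 nm.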
(Sulforhodamine B stains cellular protein and so reports cell mass.)

The nature of assay [1]: Antiproliferative activity against human KBVIN cells after 72 hrs by SRB assay. Type of assay: functional, cell-based. The method in brief: as §1
The next assay has as its system KB. As to the kind of experiment: Antiproliferative activity against human KB cells after 72 hrs by SRB assay. The class given is functional, cell-based. The method in brief:
as §1

Assay [2] relates to A549. As to the kind of experiment: Antiproliferative activity against human A549 cells after 72 hrs by SRB assay. Type of assay: functional, cell-based.
Assay [3] relates to A549. Briefly: Cell cycle arrest in human A549 cells assessed as accumulation after 24 hrs by propidium iodide staining based flow cytometry. The class given is functional. The method in brief:
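A549 cells seeded at 75 000 per well 24 h before dosing, then treated 24 h at 1× or 3× the IC50 concentration. DMSO and 20 nM combretastatin A-4 served as controls. Floating plus trypsinized cells pooled, fixed in 70% EtOH overnight at –20 °C, stained with propidium iodide 30 min at 37 °C. DNA content analysed by flow cytometry for G2/M population.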

Regarding `Cc1cc(/C=C2\C(=O)OC\C2=C\c2ccc3c(c2)OCO3)ccc1F`, the IC50 in the assay with MDA-MB-231 (Homo sapiens, MDA-MB-231, 72 h) was above 40 µM; in assay [1] (Homo sapiens, KBVIN, 72 h), above 40 µM; in the assay on KB (Homo sapiens, KB, 72 h) it was above 40 µM; in the assay with A549 [2] (Homo sapiens, A549, 72 h), above 40 µM.

As to `COc1cc(/C=C2\C(=O)OC\C2=C\c2ccc3c(c2)OCO3)cc(OC)c1O`, the 50% inhibitory concentration (IC50) in the assay with MDA-MB-231 (Homo sapiens, MDA-MB-231, 72 h) was above 40 µM; in assay [1] (Homo sapiens, KBVIN, 72 h), above 40 µM; with KB (Homo sapiens, KB, 72 h) it was above 40 µM; in the assay on A549 [2] (Homo sapiens, A549, 72 h), above 40 µM.

In the case of `COc1cc(/C=C2\C(=O)OCC2Cc2ccc3c(c2)OCO3)cc(OC)c1OC(=O)CN(C)C` (stereo not given) [listing 1 of 2 here], the IC50 is 9.37 µM in the assay with MDA-MB-231 (mda-mb-231), 7.06 µM in assay [1], 8.71 µM in the assay on KB (kb) and 5.93 µM in the assay on A549 [2] (a549).

Turning to `COc1cc(/C=C2\C(=O)OCC2Cc2ccc3c(c2)OCO3)cc(OC(=O)CN(C)C)c1OC` (stereo not given) [listing 1 of 3 here], the half-inhibitory concentration (IC50) in the assay with MDA-MB-231 (mda-mb-231) turned out to be 8.91 µM; in assay [1], 5.34 µM; with KB (kb) it was 5.53 µM; with A549 [2] (Homo sapiens, A549, 72 h), 5.02 µM.

As to `COc1cc(/C=C2\C(=O)OCC2Cc2ccc3c(c2)OCO3)cc(OC(=O)CN(C)C)c1OC` (stereo not given) [listing 2 of 3 here], the Activity entry with A549 [3] was “Dose-dependent effect”.

Take `COc1cc(/C=C2\C(=O)OCC2Cc2ccc3c(c2)OCO3)cc(OC)c1OC` (racemic): the Activity result in the assay on A549 [3] is “Dose-dependent effect”. For the same compound, the 50% inhibitory concentration (IC50) in the assay on MDA-MB-231 (Homo sapiens, MDA-MB-231, 72 h) worked out at 5.88 µM; in assay [1] (Homo sapiens, KBVIN, 72 h), 5.51 µM; with KB (Homo sapiens, KB, 72 h), 9.9 µM; in the assay with A549 [2] (Homo sapiens, A549, 72 h) it was 5.5 µM.

Turning to `COc1cc(/C=C2\C(=O)OCC2Cc2ccc3c(c2)OCO3)cc(OC)c1OC(=O)[C@@H](N)Cc1ccccc1` (stereo not given in full), the IC50 with MDA-MB-231 (Homo sapiens, MDA-MB-231, 72 h) is 9.73 µM; in assay [1] (Homo sapiens, KBVIN, 72 h), 7.59 µM; in the assay with KB (Homo sapiens, KB, 72 h) it was 9.2 µM; with A549 [2] (Homo sapiens, A549, 72 h) it was 5.97 µM.

`COc1cc(/C=C2\C(=O)OCC2Cc2ccc3c(c2)OCO3)cc(OC(=O)[C@@H](N)Cc2ccccc2)c1OC` (stereo not given in full): the 50% inhibitory concentration (IC50) in the assay with MDA-MB-231 (Homo sapiens, MDA-MB-231, 72 h) stood at 8.8 µM; in assay [1] (Homo sapiens, KBVIN, 72 h), 4.95 µM; with KB (Homo sapiens, KB, 72 h), 5.4 µM; in the assay with A549 [2] (Homo sapiens, A549, 72 h), 4.8 µM.

As to `COc1cc(/C=C2\C(=O)OCC2Cc2ccc3c(c2)OCO3)cc(OC)c1O` (stereo not given), the concentration for half-maximal inhibition (IC50) was above 40 µM in the assay with MDA-MB-231 (Homo sapiens, MDA-MB-231, 72 h); 6.78 µM in assay [1] (Homo sapiens, KBVIN, 72 h); 11.5 µM in the assay with KB (Homo sapiens, KB, 72 h); 6.17 µM with A549 [2] (Homo sapiens, A549, 72 h).

On to `COc1cc(/C=C2\C(=O)OC\C2=C\c2ccc3c(c2)OCO3)cc(OC(=O)CN(C)C)c1OC`, for which the IC50 was above 40 µM in the assay with MDA-MB-231 (Homo sapiens, MDA-MB-231, 72 h); above 40 µM in assay [1] (Homo sapiens, KBVIN, 72 h); above 40 µM in the assay on KB (Homo sapiens, KB, 72 h); above 40 µM with A549 [2] (Homo sapiens, A549, 72 h).

For `COc1cc(/C=C2\C(=O)OC\C2=C\c2ccc3c(c2)OCO3)cc(OC)c1OC(=O)CN(C)C`, the IC50 is above 40 µM in the assay with MDA-MB-231 (Homo sapiens, MDA-MB-231, 72 h); above 40 µM in assay [1] (Homo sapiens, KBVIN, 72 h); above 40 µM in the assay with KB (Homo sapiens, KB, 72 h); above 40 µM with A549 [2] (Homo sapiens, A549, 72 h).

Take `COc1cc(/C=C2\C(=O)OC\C2=C\c2ccc3c(c2)OCO3)cc(O)c1OC`: the IC50 in the assay on MDA-MB-231 (Homo sapiens, MDA-MB-231, 72 h) was above 40 µM; in assay [1] (Homo sapiens, KBVIN, 72 h), 29 µM; with KB (Homo sapiens, KB, 72 h) it was 34 µM; with A549 [2] (Homo sapiens, A549, 72 h), 31.2 µM.

`COc1cc(/C=C2\C(=O)OCC2Cc2ccc3c(c2)OCO3)cc(OC(=O)CN(C)C)c1OC` (stereo not given) [listing 3 of 3 here]: the IC50 in the assay with MDA-MB-231 (Homo sapiens, MDA-MB-231, 72 h) was found to be 9.04 µM; in assay [1] (Homo sapiens, KBVIN, 72 h), 4.51 µM; in the assay on KB (Homo sapiens, KB, 72 h), 4.98 µM; in the assay with A549 [2] (a549), 3.32 µM.

For the compound `Cc1cc(/C=C2\C(=O)OCC2Cc2ccc3c(c2)OCO3)ccc1F` (stereo not given), the IC50 in the assay with MDA-MB-231 (Homo sapiens, MDA-MB-231, 72 h) came to 8.81 µM; in assay [1] (Homo sapiens, KBVIN, 72 h) it was 5.51 µM; with KB (Homo sapiens, KB, 72 h), 6.47 µM; in the assay with A549 [2] (Homo sapiens, A549, 72 h), 5.72 µM.

Take `COc1ccc(/C=C\c2cc(OC)c(OC)c(OC)c2)cc1O`: the Activity entry in the assay with A549 [3] was “Dose-dependent effect”.

For the compound `COc1cc(/C=C2\C(=O)OCC2Cc2ccc3c(c2)OCO3)cc(O)c1OC` (stereo not given), the IC50 in the assay with MDA-MB-231 (Homo sapiens, MDA-MB-231, 72 h) was 8.55 µM; in assay [1] (Homo sapiens, KBVIN, 72 h), 4.84 µM; with KB (Homo sapiens, KB, 72 h), 5.18 µM; in the assay with A549 [2] (Homo sapiens, A549, 72 h), 4.32 µM.

As for `COc1cc(/C=C2\C(=O)OC\C2=C\c2ccc3c(c2)OCO3)cc(OC(=O)[C@@H](N)Cc2ccccc2)c1OC`, the IC50 in the assay with MDA-MB-231 (Homo sapiens, MDA-MB-231, 72 h) was above 40 µM; in assay [1] (Homo sapiens, KBVIN, 72 h) it was above 40 µM; with KB (Homo sapiens, KB, 72 h), above 40 µM; in the assay on A549 [2] (Homo sapiens, A549, 72 h), above 40 µM.

With `COc1cc(/C=C2\C(=O)OC\C2=C\c2ccc3c(c2)OCO3)cc(OC)c1OC(=O)[C@@H](N)Cc1ccccc1`, the IC50 in the assay with MDA-MB-231 (Homo sapiens, MDA-MB-231, 72 h) is above 40 µM; in assay [1] (Homo sapiens, KBVIN, 72 h) it was above 40 µM; in the assay with KB (Homo sapiens, KB, 72 h), above 40 µM; in the assay with A549 [2] (Homo sapiens, A549, 72 h), above 40 µM.

As for `COc1cc(/C=C2\C(=O)OC\C2=C\c2ccc3c(c2)OCO3)cc(OC)c1OC`, the IC50 was above 40 µM with MDA-MB-231 (Homo sapiens, MDA-MB-231, 72 h); 28.3 µM in assay [1] (Homo sapiens, KBVIN, 72 h); 34 µM in the assay on KB (Homo sapiens, KB, 72 h); 35.2 µM in the assay with A549 [2] (Homo sapiens, A549, 72 h).

As for `COc1cc(/C=C2\C(=O)OCC2Cc2ccc3c(c2)OCO3)cc(OC)c1OC(=O)CN(C)C` (stereo not given) [listing 2 of 2 here], the IC50 was 29 µM with MDA-MB-231 (mda-mb-231); 17.6 µM in assay [1]; 18.1 µM with KB (kb); 6.15 µM in the assay with A549 [2] (Homo sapiens, A549, 72 h).

A word on the IC50: it is the point on the concentration scale where inhibition reaches its midpoint.

(Values after ChEMBL document CHEMBL4261556, “Design, Synthesis and Structure-Activity Relationships of (±)-Isochaihulactone Derivatives” (Medchemcomm, 2017).)
